# According to ChEMBL document CHEMBL1150225, “Cytotoxic cholestane glycosides from the bulbs of Ornithogalum saundersiae” (J Nat Prod, 2001):
# Test system: HL-60
# Assay: Cytotoxicity against human HL60 cells after 72 hrs by MTT assay
# Format: functional, cell-based
# Conditions: HL-60, 72 h
# Method in brief: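 HL-60 leukemia cells kept in RPMI 1640 with 10% fetal bovine serum, L-glutamine, 100 units/mL penicillin and 100 μg/mL streptomycin. Cells at 3 × 10^4 cells/mL exposed continuously to compound for 72 h. Growth read by MTT reduction. IC50 (50% inhibition) calculated from each compound's dose–response curve.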
smiles,measurement,value
COc1ccc(C(=O)O[C@H]2[C@H](O[C@@H]3[C@@H](OC(C)=O)[C@H](O[C@H]4C[C@H]5[C@@H]6CC=C7C[C@@H](O)CC[C@]7(C)[C@H]6CC[C@]5(C)[C@@]4(O)[C@H](C)C(=O)CCC(C)C)OC[C@@H]3O)OC[C@@H](O[C@@H]3O[C@H](CO)[C@@H](O)[C@H](O)[C@H]3O)[C@@H]2O)cc1OC,IC50,16 nM
